Measurements as given in ChEMBL document CHEMBL3600316, “Discovery of an 8-methoxytetrahydroisoquinoline derivative as an orally active N-type calcium channel blocker for neuropathic pain without CYP inhibition liability” (Bioorg Med Chem, 2015).
pIC50: −log10 of the molar value.

Key:
[1] = Inhibition of N-type calcium channel in human IMR-32 cells by FLIPR calcium imaging assay; assay type: cell-based
Outline: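 FLIPR calcium imaging in IMR-32 human neuroblastoma cells with nitrendipine present to block endogenous L-type channels; IC50 determined in duplicate in one experiment, advanced compounds tested in several repeat assays.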

Cytochrome P450 2D6 = Cytochrome P450 2D6 (Homo sapiens, UniProt P10635); test: Inhibition of CYP2D6 (unknown origin) by fluorescence-based assay
Sequence of Cytochrome P450 2D6 (P10635 whole entry): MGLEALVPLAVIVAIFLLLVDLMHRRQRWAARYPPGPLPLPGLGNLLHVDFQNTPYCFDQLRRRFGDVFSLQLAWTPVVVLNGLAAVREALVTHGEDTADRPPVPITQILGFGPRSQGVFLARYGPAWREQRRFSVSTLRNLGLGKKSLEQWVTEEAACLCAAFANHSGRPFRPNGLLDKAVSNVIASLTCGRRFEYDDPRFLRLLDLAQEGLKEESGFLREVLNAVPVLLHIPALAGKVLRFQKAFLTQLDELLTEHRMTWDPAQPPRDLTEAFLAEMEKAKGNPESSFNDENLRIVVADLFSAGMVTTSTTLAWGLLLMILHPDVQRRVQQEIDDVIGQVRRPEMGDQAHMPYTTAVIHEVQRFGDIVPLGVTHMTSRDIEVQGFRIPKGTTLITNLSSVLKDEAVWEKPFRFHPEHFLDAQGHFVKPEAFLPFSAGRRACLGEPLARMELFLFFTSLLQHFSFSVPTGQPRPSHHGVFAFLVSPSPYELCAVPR

CYP3A4 [2] = target: T1, CYP3A4 (Homo sapiens, UniProt P08684); test: Reversible inhibition of CYP3A4 in human liver microsomes assessed as residual enzyme activity using midazolam as substrate by fluorescence-based assay; conditions: probe midazolam
T1 sequence (P08684 whole entry): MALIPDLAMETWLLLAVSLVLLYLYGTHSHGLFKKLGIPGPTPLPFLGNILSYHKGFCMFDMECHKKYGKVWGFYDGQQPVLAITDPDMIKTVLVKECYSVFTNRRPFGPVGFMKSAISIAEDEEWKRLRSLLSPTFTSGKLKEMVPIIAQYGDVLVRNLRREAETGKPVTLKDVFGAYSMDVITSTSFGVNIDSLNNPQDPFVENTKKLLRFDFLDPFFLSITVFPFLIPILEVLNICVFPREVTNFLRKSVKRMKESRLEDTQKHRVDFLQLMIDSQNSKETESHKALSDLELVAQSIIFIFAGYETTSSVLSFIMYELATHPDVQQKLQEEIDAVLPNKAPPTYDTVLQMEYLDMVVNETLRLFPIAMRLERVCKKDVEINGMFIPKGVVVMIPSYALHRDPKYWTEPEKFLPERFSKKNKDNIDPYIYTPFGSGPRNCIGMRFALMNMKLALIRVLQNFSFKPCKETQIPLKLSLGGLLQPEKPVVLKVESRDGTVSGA

CYP3A4 [3] = target: T1, CYP3A4; test: Time-dependent inhibition of CYP3A4 in human liver microsomes assessed as residual enzyme activity using midazolam as substrate preincubated for 30 mins by fluorescence-based assay; conditions: probe midazolam
Mus musculus = test: Antinociceptive activity in ddY mouse at 100 mg/kg, po by formalin test; assay type: functional
Cytochrome P450 2C9 = Cytochrome P450 2C9 (Homo sapiens, UniProt P11712); test: Inhibition of CYP2C9 (unknown origin) by fluorescence-based assay; assay type: ADME
Sequence of Cytochrome P450 2C9 (P11712 whole entry): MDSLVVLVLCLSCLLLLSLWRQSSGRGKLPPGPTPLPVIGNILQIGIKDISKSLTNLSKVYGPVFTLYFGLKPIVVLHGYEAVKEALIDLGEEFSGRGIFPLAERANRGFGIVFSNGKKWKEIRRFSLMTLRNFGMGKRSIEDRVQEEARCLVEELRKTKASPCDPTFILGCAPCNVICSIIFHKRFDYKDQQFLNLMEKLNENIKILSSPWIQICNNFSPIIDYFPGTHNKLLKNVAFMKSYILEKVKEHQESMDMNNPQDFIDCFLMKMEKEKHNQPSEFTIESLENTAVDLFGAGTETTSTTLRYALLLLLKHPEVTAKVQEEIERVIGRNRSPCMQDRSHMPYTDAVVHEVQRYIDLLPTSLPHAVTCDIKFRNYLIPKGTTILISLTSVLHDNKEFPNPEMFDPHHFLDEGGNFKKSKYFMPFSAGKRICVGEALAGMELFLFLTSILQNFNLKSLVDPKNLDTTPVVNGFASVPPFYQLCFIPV
Outline: (§1)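 Fluorescence-based assay with fluorogenic substrate, as for CYP1A2 and 2D6; IC50 determined.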

Cytochrome P450 2C19 = Cytochrome P450 2C19 (Homo sapiens, UniProt P33261); test: Inhibition of CYP2C19 (unknown origin) by fluorescence-based assay; assay type: ADME; outline: as §1
Sequence of Cytochrome P450 2C19 (P33261 whole entry): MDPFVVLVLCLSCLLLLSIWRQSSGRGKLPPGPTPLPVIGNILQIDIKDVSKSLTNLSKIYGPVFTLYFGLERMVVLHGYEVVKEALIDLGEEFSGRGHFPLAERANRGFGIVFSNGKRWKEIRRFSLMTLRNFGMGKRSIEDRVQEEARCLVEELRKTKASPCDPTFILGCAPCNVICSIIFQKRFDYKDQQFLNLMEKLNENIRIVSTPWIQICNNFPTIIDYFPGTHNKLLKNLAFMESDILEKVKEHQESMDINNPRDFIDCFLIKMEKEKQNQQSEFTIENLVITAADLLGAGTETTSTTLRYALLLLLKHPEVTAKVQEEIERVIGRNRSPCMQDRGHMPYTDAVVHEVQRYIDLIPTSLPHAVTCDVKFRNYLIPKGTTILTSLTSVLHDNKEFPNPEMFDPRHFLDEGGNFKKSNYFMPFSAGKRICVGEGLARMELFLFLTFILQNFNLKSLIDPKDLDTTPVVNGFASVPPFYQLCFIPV

[4] = target: Voltage-gated L-type calcium channel (Homo sapiens, UniProt Q13936+Q13698+Q01668+O60840); test: Inhibition of L-type calcium channel in human IMR-32 cells by FLIPR calcium imaging assay; assay type: cell-based
[5] = Clearance in human liver microsomes; assay type: ADME; conditions: read-out: CLH
Rattus norvegicus = test: Analgesic activity in po dosed Sprague-Dawley rat L5/L6 SNL model assessed as reduction of mechanical allodynia; assay type: functional
Outline: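 Male Sprague-Dawley rats, L5/L6 spinal nerve ligation model; drug suspended/diluted in 0.5% methylcellulose, given orally at 0.3–10 mg/kg (dose as free form).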

SMILES	pIC50 [1]	pIC50 (Cytochrome P450 2D6)	activity (CYP3A4 [2]) [%]	activity at 30 min (CYP3A4 [3]) [%]	inhibition in vivo at 100 mg/kg (Mus musculus) [%]	pIC50 (Cytochrome P450 2C9)	pIC50 (Cytochrome P450 2C19)	IC50 [4] [µM]	CLint scaled [5] [mL/min/kg]	ED50 (Rattus norvegicus) [mg/kg]
COc1ccc2c(c1)CCN(C(=O)CNC[C@@H](C)O)C2C1CCCCC1 (stereo partly specified)	5.72	> 6.11	93	97						
CCc1ccc2c(c1)C(C1CCCCC1)N(C(=O)CNC[C@@H](C)O)CC2 (stereo partly specified)	6.05	5.89	85	65						
CC(C)(O)CNCC(=O)N1CCc2ccccc2C1C1CCCCC1 (stereo unspecified)	5.77				7.7					
COc1cccc2c1CCN(C(=O)CNC[C@@H](C)O)C2C1CCCCC1 (stereo partly specified)	5.70	> 6.11	107	63						
C[C@@H](O)CNCC(=O)N1CCc2ccccc2[C@@H]1C1CCCCC1	5.77	5.85	105	87	55					
CC[C@@H](O)CNCC(=O)N1CCc2ccccc2C1C1CCCCC1 (stereo partly specified)	5.82	6.00	87	88	19					
CC[C@H](O)CNCC(=O)N1CCc2ccccc2C1C1CCCCC1 (stereo partly specified)	5.72	> 6.52	81	83	27					
CC(C)C[C@@H](CO)NCC(=O)N1CCc2ccccc2C1C1CCCCC1 (stereo partly specified)	5.96	7.36	69	46	32					
C[C@@H](O)CNCC(=O)N1CCc2cccc(F)c2C1C1CCCCC1 (stereo partly specified)	5.60									
CC(C)c1ccc2c(c1)C(C1CCCCC1)N(C(=O)CNC[C@@H](C)O)CC2 (stereo partly specified)	5.89	5.72	88	43						
CC(C)(C)[C@@H](CO)NCC(=O)N1CCc2ccccc2C1C1CCCCC1 (stereo partly specified)	5.85	7.17	65	33	40					
O=C(CNCC1(O)CCCCC1)N1CCc2ccccc2C1C1CCCCC1 (stereo unspecified)					62					
C[C@@H](O)CNCC(=O)N1CCc2cc(F)ccc2C1C1CCCCC1 (stereo partly specified)	5.80	5.80	92	91						
O=C(CNCC1(O)CCCCC1)N1CCc2ccccc2[C@@H]1c1ccccc1	6.00	> 6.41								
C[C@@H](O)CNCC(=O)N1CCc2c(F)cccc2C1C1CCCCC1 (stereo partly specified)	5.92	> 6.41	95	49						
C[C@@H](O)CNCC(=O)N1CCc2ccc(C#N)cc2C1C1CCCCC1 (stereo partly specified)	5.59									
COc1cccc2c1[C@@H](c1ccccc1)N(C(=O)CNC[C@@H](C)O)CC2	5.48		110	91						
Cc1ccc2c(c1)C(C1CCCCC1)N(C(=O)CNC[C@@H](C)O)CC2 (stereo partly specified)	5.77									
C[C@@H](O)CNCC(=O)N1CCc2ccccc2C1C1CCCCC1 (stereo partly specified)	5.70	5.96	92	95	39					
COc1cccc2c1C(C1CCCCC1)N(C(=O)CNC[C@@H](C)O)CC2 (stereo partly specified)	5.85	4.52	85	58						
C[C@@H](O)CNCC(=O)N1CCc2cc(C#N)ccc2C1C1CCCCC1 (stereo partly specified)	5.51									
C[C@@H](O)CNCC(=O)N1CCc2cccc(F)c2C1c1ccccc1 (stereo partly specified)	6.00	5.89	103	95						
C[C@@H](O)CNCC(=O)N1CCc2cc(C(N)=O)ccc2C1C1CCCCC1 (stereo partly specified)	< 5.00									
COc1cccc2c1[C@H](c1ccccc1)N(C(=O)CNC[C@@H](C)O)CC2	5.85		94	90	77	< 4.30	< 4.30	> 10	45.9	2.8
COc1ccc2c(c1)C(C1CCCCC1)N(C(=O)CNC[C@@H](C)O)CC2 (stereo partly specified)	5.80	5.43	97	83						
C[C@@H](O)CNCC(=O)N1CCc2ccc(F)cc2C1C1CCCCC1 (stereo partly specified)	5.64	5.89	109	80						
C[C@@H](O)CNCC(=O)N1CCc2ccccc2[C@@H]1c1ccccc1	5.62	5.66	98	94						
Cc1cccc2c1C(c1ccccc1)N(C(=O)CNC[C@@H](C)O)CC2 (stereo partly specified)	5.89	5.25	100	89						
C[C@H](O)CNCC(=O)N1CCc2ccccc2C1C1CCCCC1 (stereo partly specified)	5.82	5.80	96	91	0					
Cc1ccc2c(c1)CCN(C(=O)CNC[C@@H](C)O)C2C1CCCCC1 (stereo partly specified)	5.62									
